Screening data as filed in PubChem BioAssay.
A selection: hits, their analogues and other compounds. The true share with any hit is near 2.5%.
SENP8 block-1: inhibitors of human SENP8 protease. Q96LD8. 330,000 tested, 1.2% active. AID 2540. purified SENP8, Z-RLRGG-aminoluciferin cleavage, luminescence. inhibition, % at 10 µM; in the data active = inhibition above about 50%
Target sequence (Q96LD8 whole entry, looked up): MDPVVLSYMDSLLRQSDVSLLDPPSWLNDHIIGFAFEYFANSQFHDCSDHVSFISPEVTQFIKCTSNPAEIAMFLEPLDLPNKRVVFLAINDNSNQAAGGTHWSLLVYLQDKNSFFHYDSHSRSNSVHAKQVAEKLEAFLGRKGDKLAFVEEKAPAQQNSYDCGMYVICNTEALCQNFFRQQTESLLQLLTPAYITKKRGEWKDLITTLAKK
SENP6 inh: SENP6 protease inhibition | Q9GZR1 | Recombinant SENP6 catalytic domain, aminoluciferin luminescence | inhibition, % at 10 µM | 330,000 tested, 1.8% active | AID 2599;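 active = inhibition above about 50% at the single tested dose, limit read from the data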;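 note: plate controls were DMSO wells with enzyme for no effect and DMSO wells lacking enzyme for full effect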
SENP1 FRET inh: blocks the human SENP1 SUMO protease catalytic domain; Q9P0U3; recombinant SENP1 catalytic domain, CyPet-SUMO1-YPet FRET cleavage; inhibition, % at 10 µM; 360,000 tested, 0.21% active; AID 624204;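 active = inhibition at least 30% at 10 µM, raw YFP signal under a set limit, fluorescence ratio 0.5 to 1.5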;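 note: 0% = enzyme with DMSO and 100% = no enzyme wells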
Target sequence (Q9P0U3 419-644 limits assumed): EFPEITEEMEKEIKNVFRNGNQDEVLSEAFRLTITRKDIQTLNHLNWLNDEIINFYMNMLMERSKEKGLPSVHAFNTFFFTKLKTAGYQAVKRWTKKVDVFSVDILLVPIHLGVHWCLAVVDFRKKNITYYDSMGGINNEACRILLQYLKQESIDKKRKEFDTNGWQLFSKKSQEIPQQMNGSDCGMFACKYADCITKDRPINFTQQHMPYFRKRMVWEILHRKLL
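Assay system – human recombinant His6-tagged SENP1 catalytic domain enzyme · Input – SENP1 enzyme, 20 pM final · Buffer or medium – Tris pH 8 buffer plus EDTA, NaCl, BME, BSA, NP40, catalase · Schedule – 50 min reaction at room temperature · Technique – FRET read of cyan and yellow fluorescence · Control set – no-enzyme wells low, DMSO-plus-enzyme wells high control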
SENP8 block-2: inhibitors of human SENP8 protease | inhibition, % at 20 µM | Q96LD8 | recombinant SENP8, Nedd8 substrate fluorescence | 360,000 tested, 0.64% active; in the data active = inhibition mostly above about 40%, no sharp cut-off; inactive = mostly below about 27%
SENP7 block: blocks the human protease SENP7; Q9BQF6; recombinant SENP7, Z-RLRGG-aminoluciferin luminescence, 40 min; inhibition, % at 5 µM; 330,000 tested, 1.5% active; AID 434973;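 active = inhibition above about 50% at the single test dose, limit read from the data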;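 note: plate controls were DMSO with enzyme for no effect and no enzyme buffer wells for full effect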
An asterisk follows results filed as active.

Results for CC1=C(C)C(=O)C(N2CCOCC2)=CC1=O ?
SENP1 FRET inh: -1; SENP8 block-2: 47*

How did Nc1ccc(N=Nc2ccccc2)c(N)n1 do in these assays?
SENP8 block-1: 15; SENP6 inh: 22; SENP1 FRET inh: 2; SENP8 block-2: 36*; SENP7 block: 4

What do the screens show for `c1ccc2[nH]c(-c3ccncc3)nc2c1`?
SENP8 block-1: 1; SENP6 inh: 13; SENP1 FRET inh: 0; SENP8 block-2: -363; SENP7 block: 7

What do the screens show for `CCC(=O)N1CCCC(C(=O)Nc2ccc3cn[nH]c3c2)CC1` (stereo not drawn)?
SENP1 FRET inh: -1; SENP8 block-2: -2

What do the screens show for `Cc1ccc2nc(NC(=O)Cc3cccs3)sc2c1`?
SENP8 block-1: 36; SENP6 inh: 63*; SENP1 FRET inh: 0; SENP8 block-2: -1; SENP7 block: 54*

What do the screens show for `O=C1C=C(Nc2cccnc2)c2ccccc2C1=O`?
SENP1 FRET inh: 3; SENP8 block-2: 91*

What do the screens show for `Nc1nnnn1/N=C/c1cc(Cl)cc(Cl)c1OCc1ccc(Cl)cc1Cl`?
SENP8 block-1: -1; SENP6 inh: -4; SENP1 FRET inh: 53*; SENP8 block-2: -53; SENP7 block: -7

Results for COc1ccccc1NC(=S)N1CCN(c2cccc(C)c2C)CC1 ?
SENP8 block-1: -5; SENP6 inh: 10; SENP1 FRET inh: -1; SENP8 block-2: 10; SENP7 block: 8

Results for O=C(O)c1ccc(N/N=C/C=C/c2ccccc2)cc1 ?
SENP8 block-1: 95*; SENP6 inh: 98*; SENP1 FRET inh: -32; SENP8 block-2: -216; SENP7 block: 92*

How did Clc1ccc2nc3ccccc3cc2c1 do in these assays?
SENP1 FRET inh: -4; SENP8 block-2: -306

What do the screens show for `CC(=O)N(c1cccc(Br)c1)c1nc(C)cc(C)c1C#N`?
SENP8 block-1: 0; SENP6 inh: -12; SENP1 FRET inh: 4; SENP8 block-2: 34; SENP7 block: -2

Results for Cc1ccc(N2C(=O)CC(NNc3nc4ccccc4s3)C2=O)cc1 (stereo not drawn) ?
SENP8 block-1: -1; SENP6 inh: -9; SENP1 FRET inh: 2; SENP8 block-2: 18; SENP7 block: 2

How did CCCS(=O)(=O)N1CCCC(C(=O)c2ccccc2OC)C1 (stereo not drawn) do in these assays?
SENP8 block-1: -4; SENP6 inh: -11; SENP1 FRET inh: 4; SENP8 block-2: 8; SENP7 block: -4

How did CCc1ccc(NC(=O)C(CC)c2ccccc2)cc1 (stereo not drawn) do in these assays?
SENP8 block-1: -6; SENP6 inh: 3; SENP1 FRET inh: 2; SENP8 block-2: 21; SENP7 block: -3

What do the screens show for `CCOc1cc(CNc2ccc(Br)cc2)cc(Br)c1OCC(=O)NC(C)(C)C`?
SENP8 block-1: 0; SENP6 inh: -17; SENP1 FRET inh: 1; SENP8 block-2: 4; SENP7 block: 8

How did CCOC(=O)C1CCCN(C(=O)c2cc(C)n(C(C)(C)C)n2)CC1 (stereo not drawn) do in these assays?
SENP1 FRET inh: 3; SENP8 block-2: 23

How did O=C(Nc1ccccn1)c1cccs1 do in these assays?
SENP8 block-1: -1; SENP6 inh: 4; SENP1 FRET inh: -3; SENP8 block-2: 22; SENP7 block: 9

Results for CC1=NN(c2ccccc2)C(=O)/C1=C\c1cn(C)c2ccccc12 ?
SENP8 block-1: 0; SENP6 inh: -10; SENP1 FRET inh: 5; SENP8 block-2: 26; SENP7 block: 6

What do the screens show for `O=C(O)c1ccc(N=Nc2c(O)[nH]c3cc(Cl)ccc23)cc1`?
SENP8 block-1: 95*; SENP6 inh: 97*; SENP1 FRET inh: -36; SENP8 block-2: 37; SENP7 block: 97*

How did N#C/C(=C\c1ccccc1O)C(=O)Nc1cccnc1 do in these assays?
SENP8 block-1: 51*; SENP6 inh: 77*; SENP1 FRET inh: -2; SENP8 block-2: 3; SENP7 block: 75*

How did Cc1cccc(C(=O)Nc2cc(S(=O)(=O)N3CCOCC3)ccc2N2CCCCC2)c1 do in these assays?
SENP8 block-1: -2; SENP6 inh: -1; SENP1 FRET inh: -1; SENP8 block-2: 12; SENP7 block: -2

How did O=C(Nc1ccc(Br)cn1)c1cccc(C(=O)Nc2ccc(Br)cn2)c1 do in these assays?
SENP8 block-1: -7; SENP6 inh: 5; SENP1 FRET inh: 3; SENP8 block-2: 10; SENP7 block: -12

Results for O=C(CN1C(=O)NC2(CCc3ccccc32)C1=O)c1c[nH]c2ccccc12 (stereo not drawn) ?
SENP8 block-1: 8; SENP6 inh: -8; SENP1 FRET inh: -15; SENP8 block-2: -71; SENP7 block: -3

What do the screens show for `O=C(Cc1ccccc1)NC1(O)C(=O)c2ccccc2C1=O`?
SENP8 block-1: 30; SENP6 inh: 42; SENP1 FRET inh: 2; SENP8 block-2: 50*; SENP7 block: 13

Results for CCOc1ccc(Br)cc1S(=O)(=O)NCCN1CCCC1 ?
SENP8 block-1: 3; SENP6 inh: 5; SENP1 FRET inh: -1; SENP8 block-2: 8; SENP7 block: 3

What do the screens show for `O=c1[nH][nH]c2c(N=Cc3ccccc3O)ccc(F)c12`?
SENP1 FRET inh: 13; SENP8 block-2: 47*

Results for Cc1ccc(C)c2[nH]c(=O)c(C(c3nnnn3Cc3ccccc3)N3CCc4ccccc4C3)cc12 (stereo not drawn) ?
SENP8 block-1: 34; SENP6 inh: 66*; SENP1 FRET inh: -35; SENP8 block-2: -32; SENP7 block: 46

What do the screens show for `Oc1csc(Cc2nc(-c3ccc4ccccc4c3)cs2)n1`?
SENP8 block-1: 37; SENP6 inh: 8; SENP1 FRET inh: 23; SENP8 block-2: -44; SENP7 block: 66*

How did CCC(N=c1cc(-c2ccc(OC)cc2)oc2ccc(C)cc12)C(=O)O (stereo not drawn) do in these assays?
SENP8 block-1: 17; SENP6 inh: 52*; SENP1 FRET inh: -26; SENP8 block-2: -414; SENP7 block: 14

What do the screens show for `COc1ccc(CC(=O)NC(C)C2COc3ccccc3O2)cc1OC` (stereo not drawn)?
SENP8 block-1: -9; SENP6 inh: -17; SENP1 FRET inh: 2; SENP8 block-2: -13; SENP7 block: -4

Results for COc1ccc(NC(C)c2cc(Cl)ccc2O)cc1 (stereo not drawn) ?
SENP8 block-1: -6; SENP6 inh: -12; SENP1 FRET inh: 0; SENP8 block-2: 47*; SENP7 block: -5

What do the screens show for `CC1=NN(c2ccc(C(=O)O)cc2)C(=O)/C1=C\c1ccc(OC(=O)c2cccs2)cc1`?
SENP8 block-1: -4; SENP6 inh: 8; SENP1 FRET inh: 3; SENP8 block-2: 61*; SENP7 block: 36

Results for CC1=NN(c2ccccc2)C(=O)C1=Cc1ccccc1 ?
SENP1 FRET inh: 2; SENP8 block-2: 50*
